Experimental data as given in ChEMBL document CHEMBL1158993, “Inhibition of tumor-promoter-enhanced 3H-choline incorporation into cellular phospholipids by phloroglucinol derivatives from Mallotus japonicus” (1991).
Converted amounts (≈) assume the structure as drawn. The source made the active and inactive calls. The calls are words filed in the database; no cut-off is given here.

What was measured:
[1] = Antitumor promotor activity against mouse C3H10T1/2 cells assessed as inhibition of TPA-enhanced [3H]choline chloride incorporation in to phospholipids at 50 ug/ml after 1 hr; assay type: functional; conditions: C3H 10T1/2
[2] = Antitumor promotor activity against mouse C3H10T1/2 cells assessed as inhibition of TPA-enhanced [3H]choline chloride incorporation in to phospholipids at 10 ug/ml after 1 hr; assay type: functional; conditions: C3H 10T1/2
[3] = Antitumor promotor activity against mouse C3H10T1/2 cells assessed as inhibition of TPA-enhanced [3H]choline chloride incorporation in to phospholipids at 2 ug/ml after 1 hr; assay type: functional; conditions: C3H 10T1/2
KB = experiment: Cytotoxicity against human KB cells; assay type: functional
C3H 10T1/2 = experiment: Antitumor promotor activity against mouse C3H10T1/2 cells assessed as inhibition of TPA-enhanced [3H]choline chloride incorporation in to phospholipids at 1.5 ug/ml after 1 hr; assay type: functional, cell-based
Outline: (§1)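 Mouse C3H10T1/2 fibroblasts were exposed to test agent for 1 h. Then [methyl-3H]choline chloride (9.25 kBq/culture) was added together with TPA (50 nM), and incubation continued for 4 h. Radioactivity in the phospholipid fraction was measured, and inhibition of the TPA-enhanced incorporation was expressed as %. Test concentrations were 50, 10, 2 or 1.5 µg/ml. Values are means of duplicate experiments.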

[4] = Antitumor promotor activity against mouse C3H10T1/2 cells assessed as inhibition of TPA-enhanced [3H]choline chloride incorporation in to phospholipids after 1 hr; assay type: functional; conditions: C3H 10T1/2, read-out: ID50 (the source's name); outline: as §1
HEp-2 = experiment: Cytotoxicity against human Hep2 cells; assay type: functional, cell-based
PC-13 = experiment: Cytotoxicity against human PC13 cells; assay type: functional, cell-based
B16 = experiment: Cytotoxicity against mouse B16 cells; assay type: functional, cell-based
L5178Y = experiment: Cytotoxicity against mouse L5178Y cells; assay type: functional, cell-based
P388 = experiment: Cytotoxicity against mouse P388 cells; assay type: functional, cell-based

## COc1c(C)c(O)c(C(C)=O)c(O)c1Cc1c(O)c2c(c(C(C)=O)c1O)OC(C)(C)CC2 [MALLOTOCHROMAN]
[1]
  inhibition at 50 µg/mL: 74.3%
[2]
  inhibition at 10 µg/mL: 68.7%
[3]
  inhibition at 2 µg/mL: 9.3%

## COc1c(C)c(O)c(C(C)=O)c(O)c1Cc1c(O)c2c(c(C(C)=O)c1O)OC(C)(C)C(O)C2 (stereo unspecified) [MALLOTOCHROMANOL]
[1]
  inhibition at 50 µg/mL: 100%
[2]
  inhibition at 10 µg/mL: 29.2%
[3]
  inhibition at 2 µg/mL: 2.9%

## COc1c(C)c(O)c(C(C)=O)c(O)c1Cc1c(O)c(C(C)=O)c(O)c2c1OC(C)(C)C=C2 [ISOMALLOTOCHROMENE]
[1]
  inhibition at 50 µg/mL: 100%
[2]
  inhibition at 10 µg/mL: 100%
[3]
  inhibition at 2 µg/mL: 97.9%
KB
  Activity: Active

## COc1c(C)c(O)c(C(C)=O)c(O)c1Cc1c(O)c(C(C)=O)c(O)c2c1OC(C)(C)C(O)C2 (stereo unspecified) [ISOMALLOTOCHROMANOL]
[1]
  inhibition at 50 µg/mL: 100%
[2]
  inhibition at 10 µg/mL: 95.5%
[3]
  inhibition at 2 µg/mL: 0%

## COc1c(C)c(O)c(C(C)=O)c(O)c1Cc1c(O)c2c(c(C(C)=O)c1O)OC(C)(C)C=C2 [MALLOTOCHROMENE]
[1]
  inhibition at 50 µg/mL: 100%
[2]
  inhibition at 10 µg/mL: 66.7%
KB
  Activity: Active

## COc1c(C)c(O)c(C(C)=O)c(O)c1Cc1c(O)c(CC=C(C)C)c(O)c(C(C)=O)c1O [MALLOTOJAPONIN]
[1]
  inhibition at 50 µg/mL: 100%
[2]
  inhibition at 10 µg/mL: 100%
[3]
  inhibition at 2 µg/mL: 85.8%
C3H 10T1/2
  Activity: Active
[4]
  IC50: 1 µg/mL
KB; read-out: ED50 (the source's name)
  EC50: 0.58 µg/mL (≈ 1.3 µM)
HEp-2
  Activity: Active
PC-13
  Activity: Active
B16
  Activity: Active
L5178Y
  Activity: Active
P388
  Activity: Active

## C=C(C)C(O)Cc1c(O)c(Cc2c(O)c(C(C)=O)c(O)c(C)c2OC)c(O)c(C(=O)CCC)c1O (stereo unspecified) [MALLOTOLERIN]
[1]
  inhibition at 50 µg/mL: 100%
[2]
  inhibition at 10 µg/mL: 100%
[3]
  inhibition at 2 µg/mL: 78.8%
KB
  Activity: Active
